Screening results: PubChem BioAssay, The Scripps Research Institute Molecular Screening Center
MsrA inhibitor = bovine MsrA inhibition; purified bovine MsrA, absorbance read-out; inhibition, % at 15.5 µM; 360,000 tested, 0.75% active; in the data active = inhibition above about 4.5%;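 also: 0% = vehicle wells with enzyme and 100% = reference inhibitor wells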
MsrA act = activates bovine MsrA enzyme | 360,000 tested, 0.3% active | AID 602163 | purified bovine MsrA, absorbance read-out | activation, % at 10.6 µM; in the data active = activation above about 7.5%;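 also: 0% = vehicle and 100% = reference activator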
TbMetRS inhib = blocks T. brucei methionyl-tRNA synthetase activity; 360,000 tested, 0.4% active; AID 624268; purified T. brucei MetRS, ATP depletion, Kinase-Glo luminescence; inhibition, % at 11.9 µM;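 active = inhibition above a per-plate cutoff of the control wells' mean inhibition plus 3 SD, cut at about 5.5% in these data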;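 also: 0% = DMSO wells median and 100% = median of wells with control inhibitor compound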
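Test system – parasite MetRS enzyme · Reagent – substrates ATP, L-methionine and bulk Escherichia coli tRNA · Doses – 11.9 µM compound single dose, 0.9% DMSO · Times – 15 min enzyme-compound preincubation, 2 h reaction, 10 min detection, 25 °C · Signal – Kinase-Glo luminescence, ATP depletion format · Controls – DMSO-only wells as low control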
procasp7 counter = counter-screen for procaspase-3 activators: activators of human procaspase-7. P55210. recombinant procaspase-7, Ac-DEVD-pNA absorbance 405 nm; D23A/D198A/D206A triple mutant, cannot self-cleave; scale: DMSO 0, 5 µM enzyme 100. activation, % at 8.5 µM. 330,000 tested, 0.093% active. AID 463210;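 active = percent activation above the screen-wide mean plus 3 SD, cut at about 25% in these data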
Target sequence (P55210 whole entry D23A/D198A/D206A): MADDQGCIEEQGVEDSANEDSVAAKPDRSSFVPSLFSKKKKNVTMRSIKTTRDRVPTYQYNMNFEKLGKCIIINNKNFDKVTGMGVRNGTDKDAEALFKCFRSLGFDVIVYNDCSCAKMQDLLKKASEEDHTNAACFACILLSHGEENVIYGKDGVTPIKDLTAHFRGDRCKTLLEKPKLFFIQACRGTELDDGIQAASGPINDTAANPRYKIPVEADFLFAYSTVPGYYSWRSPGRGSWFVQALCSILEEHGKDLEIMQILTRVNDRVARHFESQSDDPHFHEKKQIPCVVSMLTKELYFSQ
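buffer or medium = Zinc-free HEPES/NaCl buffer, pH 7.4 | material = Procaspase-7 triple mutant (PC-7 D3A) | input = 2 µM procaspase-7 mutant as dispensed | signal = Epi-absorbance of released pNA at 405 nm, two timepoints | timing = 1 h preincubation, 2 h reaction | replicates = singlicate compound testing | evaluation = % activation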
proCasp3 act = activators of human procaspase-3. recombinant procaspase-3 D3A, Ac-DEVD-pNA absorbance 405 nm. activation, % at 8.5 µM. 330,000 tested, 0.11% active;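 active = activation above the mean of all tested compounds plus 3 SD, cut at about 21% in these data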;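 also: 0% = DMSO alone and 100% = DMSO wells spiked with extra 5 µM PC-3 D3A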
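System: Procaspase-3 D3A mutant. Medium: Zinc-free 300 mM NaCl, 50 mM HEPES, 0.01% Triton X-100. Schedule: 1 h preincubation plus 2 h reaction at 25 °C. Measured by: 405 nm absorbance of p-nitroaniline, reads at 0 and 120 min. Read-out: percent activation relative to control range.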
MsrA activ conf = confirmation of bovine methionine sulfoxide reductase A activators; shares compounds with MsrA act; 1,000 tested, 12% active; activation, % at 10.6 µM; purified bovine MsrA, absorbance read-out; in the data active = activation above about 4%;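 also: enzyme coupled to thioredoxin and thioredoxin reductase with NADPH; 0% = vehicle wells and 100% = reference activator wells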
* hit, by the source's call; / = no result shown; ! = repeats disagree. This is a sample that favours compounds with a hit; in the whole collection about 1.5% have one here.

SMILES | MsrA inhibitor | MsrA act | TbMetRS inhib | procasp7 counter | proCasp3 act | MsrA activ conf
N#C/C(=C(/O)CSc1ccccn1)c1nc2ccccc2s1 | 1.5 | -1.9 | -0.3 | -13.2 | -13.3 | /
N#Cc1ccc2nc(-c3ccc(CN4CCC5(CC4)CNc4ccccc45)cc3)c(-c3ccccc3)nc2c1 | 1.8 | / | / | / | / | /
Cc1ccc(CNC(=O)[C@@H](Cc2ccccc2)NC(=O)[C@H]2O[C@@H](n3ccc(N)nc3=O)[C@H](O)[C@@H]2O)o1 | 2.1 | / | / | / | / | /
CCOC(=O)c1cnc2c(OC)cccc2c1N1CCN(c2ccccc2OC)CC1 | -0.4 | 8.5* | -0.6 | -3.8 | 2.0 | -0.7
C#CCN(Cc1ccco1)C(=O)c1nnc2c3ccccc3n(S(=O)(=O)c3ccc(C)cc3)c2n1 | -0.8 | / | / | / | / | /
O=C(O)COc1c(-c2ccco2)oc2ccccc2c1=O | 3.3 | -4.0 | 0.1 | -0.5 | 1.1 | /
CCc1ccc(NC(=O)N2CCCCCC2)cc1 | 0.3 | -3.7 | -0.4 | -3.3 | -3.6 | /
O=[N+]([O-])c1cccc2c(N3CCCC3)ccnc12 | 1.8 | 19.6* | -0.7 | -3.1 | 3.8 | 11.7*
COc1ccc(OC)c2nc3c(C(=O)NCCN(C)C)cccc3nc12 | -0.1 | 20.6* | -0.1 | / | / | 11.7*
COc1ccc(N2CCN(C3CCN(S(=O)(=O)c4ccc(F)cc4)CC3)CC2)cc1 | -0.3 | 9.5* | -0.4 | -5.5 | -1.1 | -3.6
Cc1c(NC(=O)c2ccc(C(C)(C)C)cc2)cccc1[N+](=O)[O-] | 1.5 | 10.9* | 0.9 | 2.9 | -0.5 | -1.0
COC(=O)[C@]12C[C@H](CC(=O)NCc3cccs3)C(=O)N(Cc3ccccc3)C1=C[C@H](C(C)(C)C)O[C@@H]2C | -0.4 | / | / | / | / | /
CC(=O)NC1(c2ccc(F)cc2)CCN(C(=O)Nc2ccc(F)cc2F)CC1 | -0.8 | 8.6* | -0.3 | -6.5 | 0.1 | 0.5
O=c1c(C=NCCN2CCNCC2)c(-c2ccccc2)[nH]n1-c1ccc([N+](=O)[O-])cc1 | / | / | / | 14.7 | -5.0 | /
Nc1ccn([C@@H]2O[C@H](C(=O)N[C@H](Cc3ccccc3)C(=O)Nc3ccc4scnc4c3)[C@@H](O)[C@H]2O)c(=O)n1 | 1.1 | / | / | / | / | /
NS(=O)(=O)c1ccc(NC(=O)NC2CC(=O)N(c3ccc4c(c3)OCCO4)C2)cc1 (centres undefined) | -0.2 | 11.2* | -0.1 | 2.7 | -8.2 | -2.2
COCCN=C1Sc2ccccc2[C@@H]2C[C@H]3[C@H](CON3C)CN12 | 0.6 | / | / | / | / | /
c1ccc(Sc2nc(N3CCCCC3)nc(N3CCCCC3)n2)nc1 | -0.9 | 9.3* | -0.9 | -1.0 | -7.0 | 1.2
O=C(COC(=O)C1(c2ccc(Cl)cc2)CCCC1)Nc1ncc(C(F)(F)F)cc1Cl | -0.2 | 8.8* | 0.8 | 3.4 | -1.7 | 3.4
COc1ccccc1OC(=O)c1ccc2nsnc2c1 | 0.9 | 16.4* | -0.6 | 10.6 | 3.2 | 3.2
COc1ccc(NS(=O)(=O)c2cccc(C(=O)NNC(=O)c3cc(C)oc3C)c2)cc1 | 0.7 | -0.6 | 0.0 | -2.8 | -5.2 | /
O=S(=O)(NCc1ccc(Cl)cc1)c1ccc(Br)cc1C1CC[C@@H](O)C1 (some centres undefined) | 0.7 | / | / | / | / | /
CN(C)c1ccc(C=c2c3ccccc3n3c2cc(-c2ccccc2)[n+]3C)cc1 | 2.1 | 9.8* | -0.4 | / | / | 1.4
Cc1cccc(NC(=O)CNC(=O)[C@H](CCc2ccccc2)NC(=O)[C@H]2O[C@@H](n3cnc4c(N)ncnc43)[C@H](O)[C@@H]2O)c1C | 0.5 | / | / | / | / | /
Cc1ccc(-c2nc3ccccc3s2)cc1S(=O)(=O)N1CCOCC1 | 0.1 | -4.4 | -0.4 | 9.0 | 7.1 | /
Cc1nn(C)c(C)c1CN(C)C(=O)C1(C)CC1(Br)Br (centres undefined) | -0.6 | 9.6* | -0.3 | 12.7 | 0.6 | -1.4
COc1ccc(NC(=O)c2ccc([N+](=O)[O-])cc2[N+](=O)[O-])c(OC)c1 | 2.2 | 11.2* | 0.4 | -3.7 | -8.1 | 1.0
COC(=O)c1ccccc1S(=O)(=O)NC(=O)[C@H]1O[C@@H](n2ccc(=O)[nH]c2=O)[C@H](O)[C@@H]1O | -1.1 | / | / | / | / | /
C[C@@H](CSc1ccccc1)CN1CC[C@H](C(C)(C)C)CCC1=O | 1.2 | 8.2* | -0.2 | -4.2 | -7.6 | -0.8
